FLuc act counter = FLuc activators, initial screening, artefact control for FLuc-dependent activation tests, biochemical, ATPlite luminescence; ATPlite luciferase biochemical, 10 min; 0 = ATP-free wells, 1 = DMSO control; Luciferin 4-monooxygenase (Photinus pyralis), P08659; activation factor at 10 µM; AID 1027, 2008; 200,000 tested, under 10 active;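 active = luciferase activation factor, scaled between plate controls, of at least 2 with compound at 10 µM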
Target sequence (P08659 whole entry, looked up): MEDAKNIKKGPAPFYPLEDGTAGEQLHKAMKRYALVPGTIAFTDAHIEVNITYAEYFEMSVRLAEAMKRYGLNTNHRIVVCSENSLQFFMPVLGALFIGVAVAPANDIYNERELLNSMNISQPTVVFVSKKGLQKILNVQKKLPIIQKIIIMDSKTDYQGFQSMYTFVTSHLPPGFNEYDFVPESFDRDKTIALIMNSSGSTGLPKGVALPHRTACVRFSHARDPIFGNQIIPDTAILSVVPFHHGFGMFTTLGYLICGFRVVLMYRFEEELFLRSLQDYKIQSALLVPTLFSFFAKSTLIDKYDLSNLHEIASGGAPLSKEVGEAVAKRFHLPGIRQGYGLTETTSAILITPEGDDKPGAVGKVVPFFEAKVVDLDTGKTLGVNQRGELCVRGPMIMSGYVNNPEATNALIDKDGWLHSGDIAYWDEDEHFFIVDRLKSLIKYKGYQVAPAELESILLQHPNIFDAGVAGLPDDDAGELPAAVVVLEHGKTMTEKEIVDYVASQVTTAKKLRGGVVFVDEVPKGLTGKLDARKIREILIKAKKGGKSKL
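Material: luciferase plus luciferin reagent, cell-free. Medium: PBS buffer for ATP. Also added: ATP substrate, dispensed from a 10.24 µM working solution in PBS. Doses: test compounds dosed from 2 mM stocks in 100% DMSO. Incubation: 10 min post-reagent at room temperature. Technique: light output (luminescence). Read-out basis: luminescence gain marking luciferase activators.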
FLuc inh counter = firefly luciferase enzyme inhibitors, primary screen, artefact control for luciferase-based inhibitor screens, biochemical, luminescence, ATPLite; Luciferin 4-monooxygenase (Photinus pyralis), P08659; 10 min; inhibition, % at 10 µM; 200,000 compounds, 1.5% hits;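 active = inhibition above about 50% when tested at 10 µM, limit read from the data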
C8 TRAIL sens = viability loss with TRAIL in NB7+C8 cells, primary screen, TRAIL sensitizer project, cell-based, ATPlite luminescence; inhibition (viability loss, TRAIL sensitization), % at 10 µM; 360,000 compounds, 1% hits;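 active = compounds causing at least 50% loss of cell viability in the single-dose screen, relative to plate controls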
PPC-1+TRAIL kill = compounds killing PPC-1 cancer cells with TRAIL present, primary screen, TRAIL potentiator project, ATPLite luminescence, uHTS. PPC-1 cells + TRAIL, ATPLite viability luminescence. cell killing (% activity), % at 4 µM or 5 µM. 220,000 compounds, 0.41% hits. AID 1443, 2008;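 active = cell killing above 50% in the first pass at 4 µM, then a duplicate retest at 5 µM averaging 50% or more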;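 note: plate controls were cells with TRAIL plus DMSO for no effect and medium-only wells lacking cells for full effect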
HSP90 refold inh = HSP90 inhibitors, primary screen, cell lysate, luminescence; Heat shock protein HSP 90 (rabbit reticulocyte lysate; luciferase refolding); 290,000 compounds, 0.91% hits; Rabbit reticulocyte lysate, luciferase refolding luminescence, 3 h; inhibition, % at 5.6 µM; AID 1789, 2009;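 active = inhibition above the screen-wide mean plus 3 SD, computed separately per campaign, cut at about 16% in these data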;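 note: 0% = DMSO wells and 100% = 60 µM geldanamycin wells; inhibitors lower the luminescence because luciferase stays unfolded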
HSP90 inh confirm = HSP90 inhibitors, confirmation, cell lysate, luminescence. shares compounds with HSP90 refold inh. rabbit reticulocyte lysate, luciferase refolding luminescence, 3 h. inhibition, % at 5.9 µM. 2,300 compounds, 64% hits. AID 1846, 2009; in the data active = inhibition above about 18%;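 note: 0% = vehicle wells and 100% = reference inhibitor wells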
luciferase ctr = firefly luciferase inhibitors, HSP90 counter-screen, confirmation, artefact control for HSP90 inhibitor project, biochemical, luminescence, triplicate; inhibition, % at 5.9 µM; purified native firefly luciferase; AID 1847, 2009; 2,300 compounds, 48% hits; shares compounds with HSP90 refold inh;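 active = inhibition above the mean inhibition of all tested sample wells plus 3 SD, cut at about 10% in these data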;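 note: 0% = DMSO with luciferase and 100% = wells lacking luciferase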
An asterisk follows results filed as active; nt = not tested or not shown. Most compounds without a hit are left out; they make up all but 2% or so of the library.

SMILES | FLuc act counter | FLuc inh counter | C8 TRAIL sens | PPC-1+TRAIL kill | HSP90 refold inh | HSP90 inh confirm | luciferase ctr
CCCCC(=O)Nc1nc2ccc(C(=O)OC)cc2s1 | 0.9 | 6.1 | 2.6 | 14.6 | 41.2* | 58.6* | -16.5
O=C1C=C(N2CCOCC2)c2cccc3cccc1c23 | nt | nt | -8.8 | nt | nt | nt | nt
Cc1ccc(OCc2nnn(CC(=O)NS(=O)(=O)c3c(C)noc3C)c2-c2ccccc2)cc1 | nt | nt | -22.4 | nt | nt | nt | nt
CCn1c(C)cc(/C=C2/NC(=O)N(c3ccccc3)C2=O)c1C | 0.7 | 27.4 | -1.3 | 16.8 | 30.9* | 6.7 | -16.1
O=C(Nc1nnc([C@@H]2C[C@H](O)[C@@H](CO)O2)s1)c1ccc(Oc2ccccc2)cc1 | nt | nt | -5.6 | nt | nt | nt | nt
COc1ccccc1NC(=O)c1coc(=O)c(Br)c1 | nt | nt | -7.6 | -7.7 | 55.2* | 83.3* | -7.3
CC(C)(C)c1ccc(-c2nnc3sc(-c4ccccn4)nn23)cc1 | 0.9 | 5.4 | 10.2 | 7.3 | 40.0* | 53.7* | 25.9*
COc1ccc(NC(=O)Cn2ncc(Cl)c(Cl)c2=O)cc1S(=O)(=O)N1CCOCC1 | 1.1 | -6.5 | 9.2 | 4.5 | 4.1 | nt | nt
COc1ccc(OCc2cccc(C(=O)Nc3cc(C)on3)c2)cc1 | 0.9 | 9.3 | 12.1 | 20.6 | 40.3* | 65.4* | 58.5*
CS(=O)(=O)c1ccc2nc(NC(=O)c3cc([N+](=O)[O-])cc([N+](=O)[O-])c3)sc2c1 | nt | nt | -2.7 | nt | 3.0 | nt | nt
Cn1c(=O)[nH]c(=O)c2c1nc(Br)n2CC(O)COCc1ccccc1 (stereo unspecified) | 1 | -2.9 | 11.8 | 5.2 | 17.1* | -0.2 | -1.3
Cc1ccc(-c2nc(-c3nccc4ccccc34)oc2-c2ccccc2)cc1 | nt | nt | 38.1 | 18.6 | 22.8* | 41.1* | 46.5*
Cc1oc2c(c1C(=O)N1CCC(C)CC1)C(=O)c1ccccc1C2=O | 1.1 | -8.6 | nt | 12.9 | 6.8 | nt | nt
Cc1cc(Br)ccc1NC(=O)CNC(=O)Cc1ccc(S(=O)(=O)N2CCOCC2)s1 | nt | nt | 7.8 | nt | nt | nt | nt
COc1ccc(NC(=O)C2Cc3ccccc3O/C2=N\O)cc1 (stereo unspecified) | nt | nt | 10.8 | nt | 2.3 | nt | nt
Cc1nc(-c2ccc(Cl)cc2)sc1C(=O)O | 0.9 | 6.6 | 16.1 | 17.7 | 10.6 | nt | nt
CC(C)CC(=O)N1CC(=O)Nc2ccc(F)cc2C1c1ccccc1 (stereo unspecified) | nt | nt | -15.2 | nt | 39.0* | -6.4 | -9.8
CCOC(=O)C1(CC)Oc2ccccc2C(c2ccc(OC)cc2)=C1C(=O)OC (stereo unspecified) | nt | nt | 11.9 | nt | nt | nt | nt
CCOc1ccc(OCc2ccc(C(=O)N3CCc4ccccc4C3)o2)cc1 | 1 | -4.4 | 8.9 | 2.2 | 24.3* | 32.6* | -18.2
CCc1nnc(NC(=O)c2ccc(OC)cc2OC)s1 | 0.5 | 53.7* | 27.9 | 34.0 | 21.3* | 46.9* | 42.6*
CN(C1CCCCC1)S(=O)(=O)c1ccc2c(c1)c(=O)c(C(=O)O)cn2C | nt | nt | 1.3 | nt | nt | nt | nt
CC(=O)c1sc(NC(=O)c2ccc(Cl)cc2)nc1C | nt | nt | 8.5 | 16.1 | 42.1* | 24.7* | -16.1
COCCCN1C(=O)c2ccc(C(=O)NCCc3ccccc3)cc2C1=O | nt | nt | -9.8 | nt | 22.1* | 41.8* | 23.5*
Brc1ccc(-c2nc(-c3ccccn3)no2)o1 | 0.3 | 73.9* | 42.6 | 41.2 | 44.5* | 60.0* | 55.1*
COc1ccccc1Nc1nc(-c2sc(NC(=O)c3ccccc3)nc2C)cs1 | 1.1 | -5.7 | -21.4 | -6.8 | 47.2* | 24.1* | -11.4
SMILES | FLuc act counter | FLuc inh counter | C8 TRAIL sens | PPC-1+TRAIL kill | HSP90 refold inh | HSP90 inh confirm | luciferase ctr
O=C(/C=C/c1ccco1)N1CCc2ccccc21 | 0.2 | 82.3* | 49.8 | 36.5 | 23.6* | 41.2* | 24.8*
O=C(CN1C(=O)/C(=C\c2cccc(Cl)c2)Oc2ccccc21)N1CCN(c2ccccn2)CC1 | 1 | 0.2 | nt | 8.4 | -2.7 | nt | nt
O=C(NC1CCCCC1)c1noc2c1CCCCC2 | 0.8 | 22.3 | 34.7 | 8.7 | 19.1* | 31.1* | 14.1*
CC(C)(C)c1cc(NC(=O)c2ccco2)no1 | nt | nt | 43.2 | nt | 19.1* | 31.1* | 12.4*
Cc1cc(C(=O)N/N=C/c2c(C)nn(-c3ccccc3)c2Cl)n[nH]1 | nt | nt | 31.6 | 5.0 | 0.7 | nt | nt
CN(Cc1c(C(=O)N/N=C/c2c(F)cccc2Cl)nnn1-c1nonc1N)C1CCCCC1 | nt | nt | -19.3 | nt | nt | nt | nt
CCOc1ccccc1C(=O)Nc1cccc(-c2ccc(N3CCOCC3)nn2)c1 | nt | nt | 48.4 | nt | nt | nt | nt
COc1cccc(C(=O)O/N=C(\N)c2ccncc2)c1OC | 0.9 | 13.3 | 5.3 | 11.6 | -2.7 | nt | nt
CCOc1ccc(Oc2nc(N(CC)CC)nc(N3CCOCC3)n2)nn1 | 1 | -0.4 | 5.9 | 8.0 | 17.4* | -6.6 | -10.3
CC1C[N+](=C2C=C(N3CCOCC3)CC(C)(C)C2)CC(C)O1 (stereo unspecified) | nt | nt | 1.1 | 3.4 | -0.2 | nt | nt
CC(C)(C)c1ccc(C(=O)NCCOc2ccccc2)cc1 | nt | nt | 14.5 | nt | 48.5* | 69.7* | 65.5*
COc1ccc(C(=O)Nn2c(SCc3ccc([N+](=O)[O-])cc3)nc3ccccc3c2=O)cc1 | 1 | 2.4 | 26.2 | 4.7 | 55.2* | 45.1* | 33.4*
ON=Cc1ccnc2ccccc12 | nt | nt | -15.2 | nt | nt | nt | nt
COc1ccc(-n2ncc3c(NCCN4CCOCC4)ncnc32)cc1 | 0.9 | 6.1 | 0.0 | 16.0 | 25.9* | 26.6* | 18.8*
COc1cc(C(=O)O/N=C(\N)c2ccccn2)cc(OC)c1OC | nt | nt | -14.7 | -0.8 | -1.9 | nt | nt
COc1cc(/C=N/NS(=O)(=O)c2ccc3ccccc3c2)ccc1OCc1ccc(C(=O)O)cc1 | nt | nt | 9.6 | 4.2 | 50.6* | -6.1 | -12.9
COc1ccccc1NC(=O)c1cc(N)cc(C(=O)Nc2ccccc2OC)c1 | nt | nt | -7.8 | nt | nt | nt | nt
O=[N+]([O-])c1ccc(N/N=C/c2ccc[nH]2)cc1 | 0.9 | 7.6 | 23.3 | 28.5 | -1.7 | nt | nt
Cc1nn(Cc2ccc(Cl)cc2Cl)c(C)c1NC(=O)c1nn(C)cc1Cl | 1.1 | -5.8 | 4.4 | -6.7 | -3.3 | nt | nt
COC(=O)COC(=O)c1ccccc1NC(=O)c1ccccc1 | 1.1 | -5.1 | -10.9 | -10.6 | -6.4 | nt | nt
O=C(C1=COCCO1)N(Cc1nnc(-c2ccccc2Cl)o1)C1CC1 | nt | nt | -11.1 | nt | nt | nt | nt
O=C(N/N=C/c1ccncc1)c1cccc(N/N=C/c2ccncc2)c1 | 0.5 | 45.5 | 7.0 | 14.1 | 11.1 | nt | nt
Cc1ccc(C)c(S(=O)(=O)N2CCC(c3nc4c(nnn4Cc4ccc5c(c4)OCCO5)c(=O)[nH]3)CC2)c1 | nt | nt | 9.4 | nt | 21.5* | 25.3* | -3.7
COC(=O)c1c(N)[nH]c(C(=O)c2ccccc2)c1-c1ccccc1Br | nt | nt | -18.6 | nt | nt | nt | nt
O=C(N/N=C/c1cccnc1)c1ccc(NC(=O)c2ccc(Cl)cc2)cc1 | nt | nt | -7.8 | nt | 19.5* | -5.3 | -12.2
